Experiments:
[1] = test system: Respiratory syncytial virus; assay: Antiviral activity against GFP-fused wild-type RSV subgroup A Long infected in human HEp-2 cells measured 24 to 72 hrs post infection by fluorescence assay; type: functional, cell-based
Method in brief: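 HEp-2 cells plated, then after 24 h infected with RSV-mGFP using 3-fold serially diluted inocula starting from 3 × 10^4 pfu/well. Compounds came from a 100 mM DMSO stock, diluted as indicated. RFU read at 479/517 nm at 24, 48 and 72 h post-infection, with non-infected cells as background. Mean ± SD of at least three experiments.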

[2] = Cytotoxicity against human HEp-2 cells assessed as reduction in cell viability measured after 48 hrs by MTS assay; type: cell-based
Method in brief: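 HEp-2 cells plated; after 24 h, compound added and cells incubated 48 h. MTS (2 mg/ml) then added for 3 h at 37 °C in 5% CO2 and absorbance read at 490 nm. Untreated control set as 100%.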

[3] = Safety index, ratio of CC50 for human HEp-2 cells to EC50 for GFP-fused wild-type RSV subgroup A long infected in human HEp-2 cells; type: toxicity, cell-based; conditions: read-out: Ratio CC50/EC50
[4] = test system: Influenza A virus; assay: Antiviral activity against Influenza A virus A/WSN/33(H1N1) infected in human HEK293T cells measured after 24 hrs by Gaussia luciferase reporter gene method; type: functional, organism-based; conditions: A/WSN/1933(H1N1); for EC50: HEK-293T
Method in brief: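 HEK293T cells carrying a Gaussia luciferase reporter that is activated by IAV, infected with A/WSN/33 (H1N1) for 1 h at room temperature, then cultured 24 h at 37 °C with serially diluted compound. Supernatant Gluc read with coelenterazine-h (16.7 μM in PBS) as 0.5-s photon counts. Normalized to control set as 100%; ribavirin positive control; three experiments.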

[5] = Cytotoxicity against HEK293T cells assessed as reduction in cell viability measured after 48 hrs by CCK8 assay; type: cell-based, HEK-293T; conditions: human
Method in brief: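 293T cells treated for 48 h with six compound concentrations from 12.5 to 200 μM, with DMSO-only cells as control. CCK-8 then added for 1 h at 37 °C and OD read at 450 nm. Mean ± SD of three experiments.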

[6] = Safety index, ratio of CC50 for HEK293T cells to EC50 for antiviral activity against Influenza A virus A/WSN/33(H1N1) infected in human HEK293T cells; type: toxicity, cell-based; conditions: read-out: Ratio CC50/EC50
[7] = test system: Influenza A virus; assay: Antiviral activity against Influenza A virus A/WSN/33(H1N1) infected in MDCK cells measured after 24 hrs by Gaussia luciferase reporter gene method; type: functional, organism-based; conditions: A/WSN/1933(H1N1)
Method in brief: (§1)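 MDCK cells infected with IAV A/WSN/33 (H1N1) or H3N2 for 1 h at room temperature, then cultured in fresh DMEM with serially diluted compound for 24 h at 37 °C. Gluc activity in the medium read with coelenterazine-h (16.7 μM in PBS). Normalized to control set as 100%; ribavirin positive control; mean ± SD of three experiments.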

[8] = Antiviral activity against H3N2 infected in MDCK cells measured after 24 hrs by Gaussia luciferase reporter gene method; type: functional, cell-based, H3N2 subtype; conditions: Influenza A virus; method in brief: as §1
[9] = test system: Influenza A virus; assay: Antiviral activity against Influenza A virus A/WSN/33(H1N1) infected in human HEK293T cells assessed as inhibition of viral replication at 10 uM measured after 24 hrs by Gaussia luciferase reporter gene method relative to control; type: functional; conditions: A/WSN/1933(H1N1), HEK-293T

| Structure (SMILES) | EC50 [1] [µM] | CC50 at 48 h [2] [µM] | selectivity ratio [3] | EC50 [4] [µM] | CC50 at 48 h [5] [µM] | selectivity ratio [6] | Activity [1] | Activity [4] | EC50 [7] [µM] | EC50 [8] [µM] | inhibition at 10 µM [9] [%] |
| --- | --- | --- | --- | --- | --- | --- | --- | --- | --- | --- | --- |
| O=C(CSc1c[nH]c2cccc(Cl)c12)Nc1ccc(Cl)c(Cl)c1 | 25.3 | 27.7 | 1.09 | 5.72 | 34.7 | 5.95 | – | – | – | – | – |
| Cn1cc(S(=O)(=O)CC(=O)Nc2ccc(Cl)cc2Cl)c2ccccc21 | > 128 | > 1000 | – | 33.7 | > 100 | > 2.97 | – | – | – | – | – |
| COc1ccc2[nH]cc(SCC(=O)Nc3ccc(Cl)c(Cl)c3)c2c1 | 16.6 | 46.4 | 2.79 | 15.5 | 61.8 | 4.19 | – | – | – | – | – |
| Cn1cc(SCC(=O)Nc2ccccc2Cl)c2ccccc21 | > 128 | > 1000 | – | 27.9 | > 100 | > 3.59 | – | – | – | – | – |
| COc1cccc2c(SCC(=O)Nc3ccc(Cl)c(Cl)c3)c[nH]c12 | 17.3 | 39.5 | 2.28 | 13.8 | > 100 | > 7.21 | – | – | – | – | – |
| O=C(CSc1c[nH]c2c(Cl)cccc12)Nc1ccc(Cl)c(Cl)c1 | 18.1 | 32.8 | 1.81 | 10.4 | 49.1 | 4.69 | – | – | – | – | – |
| Cn1cc([S+]([O-])CC(=O)Nc2cccc(Cl)c2)c2ccccc21 (stereo not given) | > 128 | > 1000 | – | 39.3 | > 100 | > 2.55 | – | – | – | – | – |
| CCOc1ccccc1NC(=O)CSc1c[nH]c2cccc(Cl)c12 | 2.45 | 7.15 | 2.92 | 0.58 | 25.2 | > 41 | Dose-dependent effect | Dose-dependent effect | 2.67 | 2.33 | – |
| CCOc1ccccc1NC(=O)CSc1c[nH]c2cc(OC)ccc12 | 23.1 | 35.2 | 1.53 | 4.48 | 88.2 | 15.4 | – | – | – | – | – |
| Cn1cc([S+]([O-])CC(=O)Nc2ccc(Cl)cc2)c2ccccc21 (stereo not given) | > 128 | 61.9 | – | 9.93 | > 100 | > 10 | – | – | – | – | – |
| CCOc1ccccc1NC(=O)CSc1c[nH]c2c(Cl)cccc12 | 4.46 | 262 | 58.8 | 1.75 | > 100 | > 57.5 | – | – | 4.33 | 1.83 | – |
| Cn1cc(SCC(=O)Nc2cccc(Cl)c2Cl)c2ccccc21 | > 128 | > 1000 | – | 14 | > 100 | > 7.26 | – | – | – | – | – |
| CCOc1ccccc1NC(=O)CSc1c[nH]c2cccc(OC)c12 | 12.3 | 220 | 17.9 | 11.2 | > 100 | > 8.8 | – | – | – | – | – |
| Cn1cc(SCC(=O)Nc2c(Cl)cccc2Cl)c2ccccc21 | 17.3 | 23.7 | 1.37 | 3.5 | > 100 | > 28.6 | – | Dose-dependent effect | 1.75 | 1.5 | > 85 |
| O=C(CSc1c[nH]c2cc(Cl)ccc12)Nc1ccc(Cl)c(Cl)c1 | 14 | 27.8 | 1.99 | 7.36 | 67.8 | 9.16 | – | – | – | – | – |
| Cn1cc(SCC(=O)Nc2ccc(Cl)cc2Cl)c2ccccc21 | > 128 | > 1000 | – | 11.9 | > 100 | > 8.38 | – | – | – | – | – |

Source: ChEMBL document CHEMBL4715831, “Design and synthesis of 2-((1H-indol-3-yl)thio)-N-phenyl-acetamides as novel dual inhibitors of respiratory syncytial virus and influenza virus A” (Eur J Med Chem, 2020)
